Measurements published in ChEMBL document CHEMBL4052652, “Development of WNK signaling inhibitors as a new class of antihypertensive drugs” (Bioorg Med Chem, 2017).
The source made the active and inactive calls. No cut-off for these calls is given here.

Legend:
[1] = target: STE20/SPS1-related proline-alanine-rich protein kinase (Rattus norvegicus, UniProt O88506); assay: Inhibition of TAMRA-labelled WNK4 binding to recombinant rat C-terminal GST-fused SPAK (452 to 553 residues) expressed in Escherichia coli BL21 measured for 15 secs by FCS assay
Procedure, shortened: (§1)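 GST-fused rat SPAK CCT (residues 452–553) expressed in E. coli BL21 with IPTG induction for 16 h at 28°C, then glutathione-affinity purified. TAMRA-labelled WNK4 RFQV peptide (2.7 nM final) incubated with 0.5 µM GST–SPAK-CCT in PBS with 0.05% Tween 20 and 1% DMSO for 30 min at 25°C. An AFQV-mutant peptide served as negative control. Binding read by FCS with 15 s acquisition, five measurements per sample, and IC50 calculated from the data.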

HEK-293T [2] = assay: Cytotoxicity against HEK293T cells after 40 hrs by CCK8 assay; type: cell-based; conditions: Homo sapiens
[3] = target: STE20/SPS1-related proline-alanine-rich protein kinase (Rattus norvegicus) (UniProt O88506); assay: Inhibition of TAMRA-labelled WNK4 binding to recombinant rat C-terminal GST-fused SPAK (452 to 553 residues) expressed in Escherichia coli BL21 at > 10^-5 M measured for 15 secs by FCS assay; procedure, shortened: as §1
Mus musculus [4] = assay: In-vivo inhibition of WNK signaling pathway in C57BL/6 mouse assessed as reduction in NKCC2 phosphorylation at 5 to 20 mg/kg, ip after 90 mins by immunoblotting analysis; type: functional, organism-based
Procedure, shortened: (§2)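 Male-unspecified C57BL/6 mice, 10 weeks old, given a single ip injection of 5, 10 or 20 mg/kg in 100 µL DMSO, with DMSO-alone controls. Kidneys taken 90 min later and homogenized in ice-cold 1% Triton X-100 buffer. Nuclear fraction removed, lysate denatured at 60°C for 20 min, and protein measured by Bradford. Total and phospho forms of SPAK, NCC (pSer71), NKCC1 (pThr206) and NKCC2 detected by quantitative immunoblotting.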

Mus musculus [5] = assay: In-vivo inhibition of WNK signaling pathway in ip dosed C57BL/6 mouse assessed as reduction in phosphorylated NCC level after 90 mins by immunoblotting analysis; type: functional, organism-based; procedure, shortened: as §2
Mus musculus [6] = assay: In-vivo inhibition of WNK signaling pathway in C57BL/6 mouse assessed as reduction in NKCC1 phosphorylation at 5 to 20 mg/kg, ip after 90 mins by immunoblotting analysis; type: functional, organism-based; procedure, shortened: as §2
HEK-293T [7] = assay: Cytotoxicity against HEK293T cells at 100 uM after 40 hrs by CCK8 assay; type: cell-based; conditions: human

| IC50 [1] [µM] | SMILES | also measured |
| --- | --- | --- |
| 2.6 | CCOc1ccc2nc3cc(NC(=O)c4cccc(C#N)c4)ccc3c(N)c2c1 |  |
| 35.6 | CCOc1ccc2nc3cc(NCc4ccccc4)ccc3c(N)c2c1 |  |
| 53.5 | CCOc1ccc2nc3cc(NCc4cccs4)ccc3c(N)c2c1 |  |
| 7.6 | CCOc1ccc2nc3cc(NC(=O)c4ccc5ccccc5c4)ccc3c(N)c2c1 |  |
| 15.4 | CCOc1ccc2nc3cc(NCc4ccco4)ccc3c(N)c2c1 | IC50 (HEK-293T [2]): 4.2 µM |
| 20.9 | CCOc1ccc2nc3cc(NC(=O)c4ccc([N+](=O)[O-])cc4)ccc3c(N)c2c1 |  |
|  | CCOc1ccc2nc3cc(NC(=O)c4ccc(C(=O)OC)cc4)ccc3c(N)c2c1 | inhibition [3]: inactive |
|  | CCOc1ccc2nc3cc(NC(=O)c4ccc(C#N)cc4)ccc3cc2c1 | inhibition [3]: inactive |
| 6.9 | CCOc1ccc2nc3cc(NC(=O)c4ccc(C#N)cc4)ccc3c(N)c2c1 | inhibition (Mus musculus [4]): Active; inhibition (Mus musculus [5]): Dose-dependent effect; IC50 (HEK-293T [2]): 25 µM; inhibition (Mus musculus [6]): Active |
| 21.1 | CCOc1ccc2nc3cc(NCc4ccc(OC)cc4OC)ccc3c(N)c2c1 |  |
|  | CCOc1ccc2nc3cc(NC(=O)c4ccc(C#N)cc4)ccc3c(Oc3ccccc3)c2c1 | inhibition [3]: inactive |
| 28.2 | CCOc1ccc2nc3cc(NC(=O)c4ccccc4)ccc3c(N)c2c1 |  |
| > 100 | CCOc1ccc2nc3cc(NC(=O)c4cc(C(F)(F)F)cc(C(F)(F)F)c4)ccc3c(N)c2c1 |  |
| 4.8 | COc1ccc2nc3cc(NC(=O)Nc4ccc(C#N)cc4)ccc3c(N)c2c1 | Activity (HEK-293T [7]): Non-Toxic; inhibition (Mus musculus [4]): Active; inhibition (Mus musculus [5]): Dose-dependent effect; inhibition (Mus musculus [6]): Active |
| 8.2 | CCOc1ccc2nc3cc(NC(=O)c4ccco4)ccc3c(N)c2c1 |  |
| 49 | CCOc1ccc2nc3cc(NC(=O)c4ccc(Cl)cc4)ccc3c(N)c2c1 |  |
| 3.9 | CCOc1ccc2nc3cc(NC(=O)c4cccc([N+](=O)[O-])c4)ccc3c(N)c2c1 |  |
| 2.6 | N#Cc1ccc(NC(=O)Nc2ccc3c(N)c4cc(O)ccc4nc3c2)cc1 |  |
|  | CCOc1ccc2nc3cc(NC(C)=O)ccc3c(N)c2c1 | inhibition [3]: inactive |
| 36.9 | CCOc1ccc2nc3cc(NC(=O)c4ccc(F)cc4)ccc3c(N)c2c1 |  |
